Laboratory results as given in ChEMBL document CHEMBL1139977, “Synthesis and RET protein kinase inhibitory activity of 3-arylureidobenzylidene-indolin-2-ones” (Bioorg Med Chem Lett, 2007).
Active and inactive are the calls of the source. No cut-off for these calls is given here.

Key:
NIH3T3MEN2A = test: Reversion of RET C634R mutant oncogene-transformed morphologic phenotype of mouse NIH3T3MEN2A cells at 10 uM after 72 hrs; assay type: functional, cell-based
[1] = Antiproliferative activity against RET C634R mutant oncogene-transformed mouse NIH3T3MEN2A after 72 hrs; assay type: functional
Procedure, shortened: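 Cells kept at 37 °C in 10% CO2 in DMEM. NIH3T3MEN2A were grown with 5% serum; parental NIH3T3 and NIH3T3H-RAS with 10% calf serum. Compounds were dissolved in DMSO and diluted in medium to 0.5% solvent final.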

NIH3T3 [2] = test: Antiproliferative activity against mouse NIH3T3 after 72 hrs; settings: NIH3T3, 72 h
NIH3T3 [3] = test: Antiproliferative activity against H-RAS transformed mouse NIH3T3 cells after 72 hrs; settings: NIH3T3, 72 h
[4] = molecular target: T1, Proto-oncogene tyrosine-protein kinase receptor Ret (Homo sapiens, UniProt P07949); test: Inhibition of RET in mouse NIH3T3MEN2A cells up to 3 uM; assay type: cell-based
T1 sequence (P07949 whole entry): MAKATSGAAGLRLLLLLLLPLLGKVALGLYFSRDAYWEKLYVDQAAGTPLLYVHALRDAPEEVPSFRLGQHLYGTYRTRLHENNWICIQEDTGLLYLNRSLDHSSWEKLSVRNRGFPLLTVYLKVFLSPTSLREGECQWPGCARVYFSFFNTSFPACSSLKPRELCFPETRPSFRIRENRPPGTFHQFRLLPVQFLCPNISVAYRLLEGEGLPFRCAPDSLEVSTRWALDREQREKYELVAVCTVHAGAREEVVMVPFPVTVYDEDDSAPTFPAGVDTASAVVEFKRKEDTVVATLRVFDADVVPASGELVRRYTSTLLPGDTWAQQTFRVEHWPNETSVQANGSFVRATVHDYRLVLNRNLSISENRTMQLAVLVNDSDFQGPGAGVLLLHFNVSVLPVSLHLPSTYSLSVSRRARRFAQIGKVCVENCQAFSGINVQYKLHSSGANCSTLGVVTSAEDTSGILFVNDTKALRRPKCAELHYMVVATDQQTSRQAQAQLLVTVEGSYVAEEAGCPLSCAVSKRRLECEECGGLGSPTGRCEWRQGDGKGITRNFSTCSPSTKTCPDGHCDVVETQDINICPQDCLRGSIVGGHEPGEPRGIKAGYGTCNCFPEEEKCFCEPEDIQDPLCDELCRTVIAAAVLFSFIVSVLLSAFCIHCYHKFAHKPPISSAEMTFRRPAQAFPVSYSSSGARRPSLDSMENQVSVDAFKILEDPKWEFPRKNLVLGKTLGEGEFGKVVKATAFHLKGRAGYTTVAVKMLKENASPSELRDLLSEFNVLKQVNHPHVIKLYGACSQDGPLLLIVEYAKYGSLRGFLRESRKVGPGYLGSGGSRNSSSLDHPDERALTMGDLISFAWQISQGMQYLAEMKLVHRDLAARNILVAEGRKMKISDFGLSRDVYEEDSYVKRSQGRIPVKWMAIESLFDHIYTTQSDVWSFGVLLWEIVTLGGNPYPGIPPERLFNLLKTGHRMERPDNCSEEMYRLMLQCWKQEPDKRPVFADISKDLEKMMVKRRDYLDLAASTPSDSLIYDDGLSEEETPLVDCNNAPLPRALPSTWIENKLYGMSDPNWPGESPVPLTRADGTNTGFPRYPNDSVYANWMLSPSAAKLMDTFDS
Procedure, shortened: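 NIH3T3MEN2A cells (DMEM with 5% serum, 37 °C, 10% CO2) were exposed to vehicle or a range of concentrations for 24 h, with DMSO at 0.5% final. Whole-cell lysates were Western blotted for Ret autophosphorylation with anti-pTyr (4G10) and anti-pRet-Tyr1062 antibodies, and Ret protein expression was also probed.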

[5] = molecular target: T1, Proto-oncogene tyrosine-protein kinase receptor Ret; test: Inhibition of RET in mouse NIH3T3MEN2A cells; assay type: cell-based

Compound | Activity (NIH3T3MEN2A) | IC50 [1] [µM] | IC50 (NIH3T3 [2]) [µM] | IC50 (NIH3T3 [3]) [µM] | Activity [4] | IC50 [5] [µM]
COc1cc2c(cc1OC)/C(=C\c1ccc(NC(=O)Nc3ccc(N(C)C)cc3)cc1)C(=O)N2 | inactive | > 40 |  |  |  | 
COc1cc2c(cc1OC)N(C)C(=O)/C2=C/c1ccc(NC(=O)Nc2ccccc2)cc1 | Active | 4.1 | 6.6 | 5.4 | inactive | 
COc1cc2c(cc1OC)/C(=C\c1ccc(NC(=O)Nc3ccncc3)cc1)C(=O)N2 | inactive | 4.7 |  |  |  | 
O=C(Nc1ccccc1)Nc1ccc(/C=C2\C(=O)N(O)c3ccccc32)cc1 | inactive | 7.5 |  |  |  | 
COc1cc2c(cc1OC)/C(=C\c1ccc(NC(=O)Nc3ccc(F)cc3)cc1)C(=O)N2 | inactive | 6.1 |  |  |  | 
O=C(Nc1ccccc1)Nc1ccc(/C=C2\C(=O)Nc3ccccc32)cc1 | inactive | > 40 |  |  |  | 
COc1cc2c(cc1OC)/C(=C\c1ccc(C(=O)Nc3ccccc3)cc1)C(=O)N2 | inactive | 12.2 |  |  |  | 
COc1cc2c(cc1OC)/C(=C\c1ccc(NC(=O)Nc3ccc4c(c3)OCO4)cc1)C(=O)N2 | inactive | 19.4 |  |  |  | 
COc1cc2c(cc1OC)C(Cc1ccc(NC(=O)Nc3ccccc3)cc1)C(=O)N2 (stereo unspecified) | inactive | 21.5 |  |  |  | 
COc1cc2c(cc1OC)/C(=C\c1ccc(NC(=O)N3CCN(C)CC3)cc1)C(=O)N2 | Active | 15.8 |  |  |  | > 3
O=C(Nc1ccccc1)Nc1ccc(/C=C2/C(=O)Nc3ccccc32)cc1 | inactive | 10 |  |  |  | 
COc1cc2c(cc1OC)/C(=C\c1ccc(O)cc1)C(=O)N2 | Active | 3.6 | 16.3 | 19.7 |  | 0.17
COc1cc2c(cc1OC)/C(=C\c1ccc(NC(=O)Nc3ccccc3)cc1)C(=O)N2 | Active | 4.6 | 14 | 8.7 |  | 
O=C(Nc1ccccc1)Nc1ccc(/C=C2\C(=O)Nc3ccc(Cl)cc32)cc1 | inactive | > 40 |  |  |  | 
COc1ccc(NC(=O)Nc2ccc(/C=C3/C(=O)Nc4cc(OC)c(OC)cc43)cc2)cc1 | Active | 3.6 | 14.7 | 12.3 |  | 
